Measurements: ChEMBL document CHEMBL1629545, “A morpholino oligomer targeting highly conserved internal ribosome entry site sequence is able to inhibit multiple species of picornavirus” (Antimicrob Agents Chemother, 2008)
Activity calls are given as the source filed them. The calls are words filed in the database; no cut-off is given here.

Assays:
[1] = system: Vero; assay: Cytotoxicity against African green monkey Vero cells at 10 uM after 24 hrs by MTS assay; assay type: cell-based; details: chlorocebus sabaeus
[2] = system: HeLa; assay: Cytotoxicity against human HeLa cells 10 uM after 24 hrs by MTS assay; assay type: cell-based
Method in brief: (§1)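 HeLa cells at ~80% confluence, uninfected, exposed to 1–100 μM PPMO or water (mock) in serum-free DMEM-F-12 (1:1) for 24 h. MTS reagent was added for 4 h and absorbance read at 492 nm. Viability was expressed as percent of water-treated cells (set to 100%), averaged over 12 wells.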

[3] = system: HeLa; assay: Cytotoxicity against human HeLa cells at 10 uM after 48 hrs by MTS assay; assay type: cell-based
Method in brief: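 Time-course viability: uninfected HeLa cells were kept in 10 μM PPMO in DMEM-F-12 and assayed at time points from 10 to 69 h after treatment began. Read-out was the MTS reagent for 4 h with absorbance at 492 nm. Results are given as percent of water-mock cells, each point the mean of 12 wells.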

[4] = system: Poliovirus 1; assay: Antiviral activity against Human poliovirus type 1 infected in Human HeLa cell assessed as inhibition of translation at 10 ug/ml by luciferase reporter gene assay; assay type: functional, organism-based
Method in brief: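 In-cell translation control: HeLa cells electroporated with 20 μg PV1-Luc replicon RNA were placed in medium with 10 μg/ml puromycin at 37°C in 5% CO2. Luciferase in lysates was read by luminometer at hourly time points after transfection. Two experiments were averaged.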

[5] = system: HeLa; assay: Cytotoxicity against human HeLa cells at 10 uM by MTS assay; assay type: cell-based; method in brief: as §1
[6] = system: SK-N-MC; assay: Cytotoxicity against human SK-N-MC cell at 10 uM after 24 hrs by MTS assay; assay type: cell-based

Cc1cn([C@H]2CN(P(=O)(OC[C@@H]3CN(P(=O)(OC[C@@H]4CN(P(=O)(OC[C@@H]5CNC[C@H](n6ccc(N)nc6=O)O5)N(C)C)C[C@H](n5cnc6c(N)ncnc65)O4)N(C)C)C[C@H](n4ccc(N)nc4=O)O3)N(C)C)C[C@@H](COP(=O)(N(C)C)N3C[C@@H](COP(=O)(N(C)C)N4C[C@@H](COP(=O)(N(C)C)N5C[C@@H](COP(=O)(N(C)C)N6C[C@@H](COP(=O)(N(C)C)N7C[C@@H](COP(=O)(N(C)C)N8C[C@@H](COP(=O)(N(C)C)N9C[C@@H](COP(=O)(N(C)C)N%10C[C@@H](COP(=O)(N(C)C)N%11C[C@@H](COP(=O)(N(C)C)N%12C[C@@H](COP(=O)(N(C)C)N%13C[C@@H](COP(=O)(N(C)C)N%14C[C@@H](COP(=O)(N(C)C)N%15C[C@@H](COP(=O)(N(C)C)N%16C[C@@H](COP(=O)(N(C)C)N%17C[C@@H](COP(=O)(N(C)C)N%18C[C@@H](COP(=O)(N(C)C)N%19C[C@@H](COP(=O)(N(C)C)N%20C[C@@H](COP(=O)(N(C)C)N%21C[C@@H](COP(=O)(N(C)C)N%22C[C@@H](COP(=O)(N(C)C)N%23CCN(C(=O)CCNC(=O)CCCCCNC(=O)[C@H](CCCNC(=N)N)NC(=O)CCCCCNC(=O)[C@H](CCCNC(=N)N)NC(=O)[C@H](CCCNC(=N)N)NC(=O)CCCCCNC(=O)[C@H](CCCNC(=N)N)NC(=O)[C@H](CCCNC(=N)N)NC(=O)CCCCCNC(=O)[C@H](CCCNC(=N)N)NC(=O)[C@H](CCCNC(=N)N)NC(=O)CCCCCNC(=O)[C@@H](N)CCCNC(=N)N)CC%23)O[C@@H](n%23ccc(N)nc%23=O)C%22)O[C@@H](n%22cnc%23c(N)ncnc%23%22)C%21)O[C@@H](n%21cnc%22c(N)ncnc%22%21)C%20)O[C@@H](n%20ccc(N)nc%20=O)C%19)O[C@@H](n%19cnc%20c(=O)[nH]c(N)nc%20%19)C%18)O[C@@H](n%18ccc(N)nc%18=O)C%17)O[C@@H](n%17cnc%18c(N)ncnc%18%17)C%16)O[C@@H](n%16cnc%17c(=O)[nH]c(N)nc%17%16)C%15)O[C@@H](n%15ccc(N)nc%15=O)C%14)O[C@@H](n%14ccc(N)nc%14=O)C%13)O[C@@H](n%13cc(C)c(=O)[nH]c%13=O)C%12)O[C@@H](n%12cnc%13c(=O)[nH]c(N)nc%13%12)C%11)O[C@@H](n%11cnc%12c(=O)[nH]c(N)nc%12%11)C%10)O[C@@H](n%10cnc%11c(N)ncnc%11%10)C9)O[C@@H](n9ccc(N)nc9=O)C8)O[C@@H](n8ccc(N)nc8=O)C7)O[C@@H](n7cnc8c(N)ncnc87)C6)O[C@@H](n6ccc(N)nc6=O)C5)O[C@@H](n5ccc(N)nc5=O)C4)O[C@@H](n4cnc5c(=O)[nH]c(N)nc54)C3)O2)c(=O)[nH]c1=O (stereo partly specified) was tested. Which Activity [1] did it give?
The Activity was “Non-toxic”.

And the Activity [2]?
Its Activity is “Toxic”.

And the Activity [3]?
Its Activity is “Toxic”.

And the Activity [4]?
Its Activity is “inactive”.

And the Activity [5]?
Its Activity is “Non-toxic”.

What about the Activity [6] of the same compound?
The Activity was “Non-toxic”.
